From ChEMBL document CHEMBL4152240, “Synthesis, cytotoxicity and structure-activity relationship of indolizinoquinolinedione derivatives as DNA topoisomerase IB catalytic inhibitors” (2018)
Calls of active or inactive are those of the source. The calls are words filed in the database; no cut-off is given here.

Columns and labels:
[1] = target: T1, Topoisomerase I (Bos taurus) (UniProt Q2HPH0); assay: Inhibition of calf thymus TOP1-mediated relaxation of supercoiled pBR322 DNA at 25 uM after 30 mins by agarose gel electrophoresis relative to camptothecin
T1 sequence (whole entry): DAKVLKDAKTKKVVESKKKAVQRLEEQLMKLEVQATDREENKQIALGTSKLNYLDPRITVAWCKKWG
Outline: (§1)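 0.5 µg supercoiled pBR322 in buffer (10 mM Tris-HCl pH 7.5, 50 mM KCl, 5 mM MgCl2, BSA, DTT) with 1 unit calf thymus TOP1, with or without compound (0.2-125 µM), 30 min at 37 C. Run on 0.8% agarose/TBE at 4.6 V/cm for 1.5 h, gel red stained. Activity graded in bands (e.g. +++ 81-120%). At least two independent repeats.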

[2] = target: T1, Topoisomerase I (Bos taurus); assay: Inhibition of calf thymus TOP1-mediated relaxation of supercoiled pBR322 DNA after 30 mins by agarose gel electrophoresis; outline: as §1
[3] = target: T1, Topoisomerase I (Bos taurus); assay: Inhibition of calf thymus TOP1-mediated relaxation of supercoiled pBR322 DNA at 125 uM after 30 mins by agarose gel electrophoresis relative to control; outline: as §1
DNA [4] = assay: Induction of unwinding effect of Escherichia coli relaxed pBR322 DNA at 1 to 9 uM preincubated with DNA for 10 mins followed by excess calf thymus TOP1 addition and measured after 30 mins by agarose gel electrophoresis; type: nucleic-acid assay
Outline: (§2)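 Compound (1, 3, 9 µM) preincubated with pBR322 DNA, supercoiled or relaxed, at room temperature for 10 min. Excess TOP1 then added and incubated 30 min at 37 C. Stopped with SDS/proteinase K. Ethidium bromide (0.3-1.2 mg/L) as positive control. Run on 0.8% agarose in TBE at 4.6 V/cm for 1.5 h, stained with gel red, UV visualized.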

DNA [5] = assay: Induction of unwinding effect of Escherichia coli supercoiled pBR322 DNA at 1 to 9 uM preincubated with DNA for 10 mins followed by excess calf thymus TOP1 addition and measured after 30 mins by agarose gel electrophoresis; type: nucleic-acid assay; outline: as §2
HCT-116 [6] = assay: Cytotoxicity against human HCT116 cells assessed as growth inhibition after 72 hrs by MTT assay; type: functional; conditions: HCT-116, 72 h
Outline: (§3)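 Five-dose MTT growth assay, compounds predissolved in DMSO, 72 h exposure at 37 C. Cells kept in RPMI-1640 or DMEM, 37 C, 5% CO2, passage 3-6. MTT (1 mg/mL in PBS) added for 4 h, formazan dissolved in DMSO, OD 570 nm. GI50 (50% growth inhibition) by nonlinear regression. Means ± SD, at least three repeats.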

CCRF-CEM = assay: Cytotoxicity against human CCRF-CEM cells assessed as growth inhibition after 72 hrs by MTT assay; type: functional; outline: as §3
A549 = assay: Cytotoxicity against human A549 cells assessed as growth inhibition after 72 hrs by MTT assay; type: functional; conditions: A549, 72 h; outline: as §3
Huh-7 = assay: Cytotoxicity against human HuH7 cells assessed as growth inhibition after 72 hrs by MTT assay; type: functional; conditions: Huh-7, 72 h; outline: as §3
DU-145 = assay: Cytotoxicity against human DU145 cells assessed as growth inhibition after 72 hrs by MTT assay; type: functional; conditions: DU-145, 72 h; outline: as §3
HCT-116 [7] = assay: Induction of apoptosis in human HCT116 cells assessed as early apoptotic cells at 1 uM after 12 hrs by annexin V-FITC/propidium iodide staining-based flow cytometric method (reference value: 0.47 to 1.19%); type: functional
HCT-116 [8] = assay: Induction of apoptosis in human HCT116 cells assessed as late apoptotic cells at 1 uM after 12 hrs by annexin V-FITC/propidium iodide staining-based flow cytometric method (reference value: 0.34 to 0.81%); type: functional
HCT-116 [9] = assay: Induction of apoptosis in human HCT116 cells assessed as viable cells at 1 uM after 12 hrs by annexin V-FITC/propidium iodide staining-based flow cytometric method (reference value: 97.60 to 98.95%); type: functional; conditions: HCT-116, 12 h, read-out: Activity
HCT-116 [10] = assay: Induction of apoptosis in human HCT116 cells assessed as early apoptotic cells at 3 uM after 12 hrs by annexin V-FITC/propidium iodide staining-based flow cytometric method (reference value: 0.47 to 1.19%); type: functional
HCT-116 [11] = assay: Induction of apoptosis in human HCT116 cells assessed as late apoptotic cells at 3 uM after 12 hrs by annexin V-FITC/propidium iodide staining-based flow cytometric method (reference value: 0.34 to 0.81%); type: functional
HCT-116 [12] = assay: Induction of apoptosis in human HCT116 cells assessed as viable cells at 3 uM after 12 hrs by annexin V-FITC/propidium iodide staining-based flow cytometric method (reference value: 97.60 to 98.95%); type: functional; conditions: HCT-116, 12 h, read-out: Activity
HCT-116 [13] = assay: Induction of apoptosis in human HCT116 cells assessed as early apoptotic cells at 9 uM after 12 hrs by annexin V-FITC/propidium iodide staining-based flow cytometric method (reference value: 0.47 to 1.19%); type: functional
HCT-116 [14] = assay: Induction of apoptosis in human HCT116 cells assessed as late apoptotic cells at 9 uM after 12 hrs by annexin V-FITC/propidium iodide staining-based flow cytometric method (reference value: 0.34 to 0.81%); type: functional
HCT-116 [15] = assay: Induction of apoptosis in human HCT116 cells assessed as viable cells at 9 uM after 12 hrs by annexin V-FITC/propidium iodide staining-based flow cytometric method (reference value: 97.60 to 98.95%); type: functional; conditions: HCT-116, 12 h, read-out: Activity
HCT-116 [16] = assay: Induction of apoptosis in human HCT116 cells after 12 hrs by annexin V-FITC/propidium iodide staining-based flow cytometric method; type: functional, cell-based
MCF7 = assay: Cytotoxicity against human MCF7 cells assessed as growth inhibition after 72 hrs by MTT assay; type: functional; conditions: MCF7, 72 h
Outline: (§4)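 MTT growth assay in drug-resistant sublines and parental lines. HCT116-siTop1 was made by transfecting HCT116 with shRNA vectors expressing TOP1 siRNA. MCF-7, HepG2 and their ADR-resistant lines were gifts. Five-dose DMSO-predissolved compounds for 72 h at 37 C, then MTT 4 h, DMSO solubilization, OD 570 nm. GI50 by nonlinear regression. At least three repeats.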

HepG2 = assay: Cytotoxicity against human HepG2 cells assessed as growth inhibition after 72 hrs by MTT assay; type: functional; conditions: HepG2, 72 h; outline: as §4
HCT-116 [17] = assay: Cytotoxicity against human HCT116 cells expressing TOP1 siRNA assessed as growth inhibition after 72 hrs by MTT assay; type: functional; conditions: HCT-116, 72 h; outline: as §4
[18] = Cytotoxicity against human RC0.1 cells assessed as growth inhibition after 72 hrs by MTT assay; type: functional
NCI/ADR-RES = assay: Cytotoxicity against human MCF7/ADR cells assessed as growth inhibition after 72 hrs by MTT assay; type: functional; outline: as §4
[19] = Cytotoxicity against human HepG2/ADR cells assessed as growth inhibition after 72 hrs by MTT assay; type: functional; conditions: HepG2, 72 h; outline: as §4
[20] = Resistance ratio of GI50 for human HCT116 cells expressing TOP1 siRNA to GI50 for human HCT116 cells; type: functional
Outline: (§5)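 Resistance ratio: the GI50 in the resistant or TOP1-knockdown subline divided by the GI50 in the matching parental line.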

[21] = Resistance ratio of GI50 for human RC0.1 cells to GI50 for human DU145 cells; type: functional
[22] = Resistance ratio of GI50 for human MCF7/ADR cells to GI50 for human MCF7 cells; type: functional; outline: as §5
[23] = Resistance ratio of GI50 for human HepG2/ADR cells to GI50 for human HepG2 cells; type: functional; outline: as §5
[24] = target: T1, Topoisomerase I (Bos taurus); conditions: 0.2 to 1 uM
DNA [25] = assay: Induction of unwinding effect of Escherichia coli supercoiled pBR322 DNA at 0.3 to 1.2 mg/L preincubated with DNA for 10 mins followed by excess calf thymus TOP1 addition and measured after 30 mins by agarose gel electrophoresis; type: nucleic-acid assay
Outline: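 Supercoiled or relaxed pBR322 DNA was preincubated with ethidium bromide (0.3, 0.6, 1.2 mg/L, positive control) for 10 min at room temperature. Excess TOP1 was then added for 30 min at 37 °C. The reaction was stopped with SDS/proteinase K, run on 0.8% agarose in TBE at 4.6 V/cm for 1.5 h, then gel-red stained and UV imaged.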

Row | SMILES | inhibition [1] | inhibition [2] | inhibition [3] | Activity (DNA [4]) | Activity (DNA [5]) | GI50 (HCT-116 [6]) | GI50 (CCRF-CEM) | GI50 (A549) | GI50 (Huh-7) | GI50 (DU-145) | Activity (HCT-116 [7]) | Activity (HCT-116 [8]) | viability at 1 µM (HCT-116 [9]) | Activity (HCT-116 [10]) | Activity (HCT-116 [11]) | viability at 3 µM (HCT-116 [12]) | Activity (HCT-116 [13]) | Activity (HCT-116 [14]) | viability at 9 µM (HCT-116 [15]) | Activity (HCT-116 [16]) | other results
1 | O=C1c2cccnc2C(=O)c2c1c(C(=O)OCCCN1CCCCC1)c1c(F)cccn21 | > 121% | Dose-dependent effect | 100% | inactive | inactive | 0.027 µM | 0.35 µM | 0.072 µM | 0.12 µM | 0.21 µM | 2.14% | 3.98% | 93.4% | 2.5% | 16.74% | 79% | 4.73% | 31.59% | 61.7% | Dose-dependent effect | 
2 | O=C1c2cccnc2C(=O)c2c1c(C(=O)OCCN1CCCC1)c1c(F)cccn21 | > 121% | Dose-dependent effect | 100% | inactive | inactive | 0.023 µM | 0.79 µM | 0.06 µM | 0.12 µM | 0.082 µM | 0.79% | 1.17% | 97.7% | 1.69% | 8.5% | 86% | 10.17% | 32.1% | 51.3% | Dose-dependent effect | GI50 (MCF7): 0.089 µM; GI50 (HepG2): 0.051 µM; GI50 (HCT-116 [17]): 0.15 µM; GI50 [18]: 2.94 µM; GI50 (NCI/ADR-RES): 0.097 µM; GI50 [19]: 0.38 µM; RatioGI50 [20]: 6.5; RatioGI50 [21]: 36.8; RatioGI50 [22]: 1.1; RatioGI50 [23]: 7.5
3 | O=C1c2cccnc2C(=O)c2c1c(C(=O)OCCN1CCCCC1)c1c(F)cccn21 | > 121% | Dose-dependent effect | 100% | inactive | inactive | 0.025 µM | 0.38 µM | 0.29 µM | 0.059 µM | 0.091 µM | 2.12% | 2.39% | 95.2% | 1.26% | 10.47% | 86.9% | 2.47% | 38.17% | 57.1% | Dose-dependent effect | 
4 | CC[C@@]1(O)C(=O)OCc2c1cc1n(c2=O)Cc2cc3ccccc3nc2-1 [CAMPTOTHECIN] |  |  | 58% |  |  |  | 0.002 µM | 0.003 µM | 0.006 µM | 0.019 µM |  |  |  |  |  |  |  |  |  |  | GI50 [18]: 7.53 µM; inhibition [24]: Active
5 | CC[n+]1c(-c2ccccc2)c2cc(N)ccc2c2ccc(N)cc21 |  |  |  |  |  |  |  |  |  |  |  |  |  |  |  |  |  |  |  |  | Activity (DNA [25]): Active
